Values after ≈ are worked out from the molar mass of the structure shown.
Assays:
Staphylococcus aureus [1] = assay: Antibacterial activity against MLS-resistant Staphylococcus aureus PU 32 expressing inducible ermA gene assessed as reduction in microbial growth by CLSI based two-fold broth dilution method; assay type: functional
Streptococcus pneumoniae [2] = assay: Antibacterial activity against erythromycin-susceptible Streptococcus pneumoniae ATCC49619 assessed as reduction in microbial growth by CLSI based two-fold broth dilution method; assay type: functional
Streptococcus pneumoniae [3] = assay: Bactericidal activity against erythromycin-susceptible Streptococcus pneumoniae ATCC49619 pretreated followed by subculture in absence of compound measured after 24 hrs; assay type: functional
Outline: (§1)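 Isolates were identified by 16S rDNA sequencing. MIC was determined by CLSI-recommended two-fold broth dilution. For MBC, samples from 1–8 fold MIC were transferred to culture medium and subcultured for 24 h without antibiotic.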

Haemophilus influenzae [4] = assay: Antibacterial activity against azithromycin-susceptible Haemophilus influenzae ATCC 49247 assessed as reduction in microbial growth by CLSI based two-fold broth dilution method; assay type: functional
Streptococcus pneumoniae [5] = assay: Antibacterial activity against Streptococcus pneumoniae 07P390 expressing constitutive ermB gene assessed as reduction in microbial growth by CLSI based two-fold broth dilution method; assay type: functional
Streptococcus pneumoniae [6] = assay: Antibacterial activity against penicillin-susceptible Streptococcus pneumoniae PU 09 expressing mef gene assessed as reduction in microbial growth by CLSI based two-fold broth dilution method; assay type: functional
Streptococcus pneumoniae [7] = assay: Bactericidal activity against penicillin-susceptible Streptococcus pneumoniae PU 09 expressing mef gene pretreated followed by subculture in absence of compound measured after 24 hrs; assay type: functional; outline: as §1
Streptococcus pneumoniae [8] = assay: Selectivity ratio of MBC to MIC for penicillin-susceptible Streptococcus pneumoniae PU 09 expressing mef gene; assay type: functional; outline: as §1
Streptococcus pneumoniae [9] = assay: Bactericidal activity against Streptococcus pneumoniae 07P390 expressing constitutive ermB gene pretreated followed by subculture in absence of compound measured after 24 hrs; assay type: functional; outline: as §1
Streptococcus pneumoniae [10] = assay: Selectivity ratio of MBC to MIC for Streptococcus pneumoniae 07P390 expressing constitutive ermB gene; assay type: functional; outline: as §1
Haemophilus influenzae [11] = assay: Bactericidal activity against azithromycin-susceptible Haemophilus influenzae ATCC 49247 pretreated followed by subculture in absence of compound measured after 24 hrs; assay type: functional; outline: as §1
Haemophilus influenzae [12] = assay: Selectivity ratio of MBC to MIC for azithromycin-susceptible Haemophilus influenzae ATCC 49247; assay type: functional; outline: as §1
Streptococcus pyogenes [13] = assay: Antibacterial activity against MLS-resistant Streptococcus pyogenes 01-968 expressing inducible ermB gene assessed as reduction in microbial growth by CLSI based two-fold broth dilution method; assay type: functional
Streptococcus pyogenes [14] = assay: Bactericidal activity against MLS-resistant Streptococcus pyogenes 01-968 expressing inducible ermB gene pretreated followed by subculture in absence of compound measured after 24 hrs; assay type: functional
Outline: (§2)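 MBC assay. Following MIC determination by CLSI standard two-fold broth dilution, samples at 1–8 fold MIC were transferred to fresh culture medium. They were subcultured for 24 h without antibiotic. Isolates were identified by 16S rDNA sequencing. S. aureus ATCC 29213 was used as a control strain.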

Streptococcus pyogenes [15] = assay: Selectivity ratio of MBC to MIC for MLS-resistant Streptococcus pyogenes 01-968 expressing inducible ermB gene; assay type: functional
Outline: (§3)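 MBC/MIC ratio. MIC was measured by CLSI standard two-fold broth dilution. MBC was measured by transferring samples at 1–8 fold MIC to culture medium and subculturing for 24 h without antibiotic. Isolates were identified by 16S rDNA sequencing.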

Staphylococcus aureus [16] = assay: Bactericidal activity against MLS/methicillin-resistant Staphylococcus aureus PU 32 expressing inducible ermA gene pretreated followed by subculture in absence of compound measured after 24 hrs; assay type: functional; outline: as §2
Staphylococcus aureus [17] = assay: Selectivity ratio of MBC to MIC for MLS/methicillin-resistant Staphylococcus aureus PU 32 expressing inducible ermA gene; assay type: functional; outline: as §3
Staphylococcus aureus [18] = assay: Antibacterial activity against MLS-resistant Staphylococcus aureus PU 20 expressing constitutive ermC gene assessed as reduction in microbial growth by CLSI based two-fold broth dilution method; assay type: functional
Staphylococcus aureus [19] = assay: Bactericidal activity against MLS-resistant Staphylococcus aureus PU 20 expressing constitutive ermC gene pretreated followed by subculture in absence of compound measured after 24 hrs; assay type: functional; outline: as §2
Streptococcus pyogenes [20] = assay: Antibacterial activity against MLS-resistant Streptococcus pyogenes 12-206 expressing constitutive ermA gene assessed as reduction in microbial growth by CLSI based two-fold broth dilution method; assay type: functional
Streptococcus pyogenes [21] = assay: Bactericidal activity against MLS-resistant Streptococcus pyogenes 12-206 expressing constitutive ermA gene pretreated followed by subculture in absence of compound measured after 24 hrs; assay type: functional; outline: as §2
Streptococcus pyogenes [22] = assay: Selectivity ratio of MBC to MIC for MLS-resistant Streptococcus pyogenes 12-206 expressing constitutive ermA gene; assay type: functional; outline: as §3
Streptococcus pyogenes [23] = assay: Antibacterial activity against Streptococcus pyogenes 12-207 expressing mef gene assessed as reduction in microbial growth by CLSI based two-fold broth dilution method; assay type: functional
Streptococcus pyogenes [24] = assay: Bactericidal activity against Streptococcus pyogenes 12-207 expressing mef gene pretreated followed by subculture in absence of compound measured after 24 hrs; assay type: functional; outline: as §1
Streptococcus pyogenes [25] = assay: Selectivity ratio of MBC to MIC for Streptococcus pyogenes 12-207 expressing mef gene; assay type: functional; outline: as §1
Moraxella catarrhalis [26] = assay: Antibacterial activity against erythromycin-susceptible Moraxella catarrhalis 13L332 assessed as reduction in microbial growth by CLSI based two-fold broth dilution method; assay type: functional
Moraxella catarrhalis [27] = assay: Bactericidal activity against erythromycin-susceptible Moraxella catarrhalis 13L332 pretreated followed by subculture in absence of compound measured after 24 hrs; assay type: functional; outline: as §1
Moraxella catarrhalis [28] = assay: Selectivity ratio of MBC to MIC for erythromycin-susceptible Moraxella catarrhalis 13L332; assay type: functional; outline: as §1
[29] = AUCinfinity in Sprague-Dawley rat at 20 mg/kg, po after 0.25 to 24 hrs by LC-MS/MS analysis; assay type: ADME, organism-based; set-up: dose 20 mg/kg, time infinity, route oral; settings: Sprague-Dawley, in vivo
Outline: (§4)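 Male SD rats were given a single 20 mg/Kg oral dose. Blood was sampled at 0.25, 0.5, 1, 2, 4, 6, 8 and 24 h and centrifuged at 2500 g for 5 min at 4 °C. Drug levels were quantified by LC-MS/MS. t1/2, Cmax, Tmax, CL, MRT and AUC were calculated from the concentration–time data.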

[30] = AUC (0 to t) in Sprague-Dawley rat at 20 mg/kg, po after 0.25 to 24 hrs by LC-MS/MS analysis; assay type: ADME, organism-based; set-up: time upper 24 hr, dose 20 mg/kg, time lower 0.25 hr, route oral; settings: in vivo; outline: as §4
[31] = Systemic plasma clearance in Sprague-Dawley rat at 20 mg/kg, po after 0.25 to 24 hrs by LC-MS/MS analysis; assay type: ADME, organism-based; outline: as §4
[32] = Half life in Sprague-Dawley rat at 20 mg/kg, po after 0.25 to 24 hrs by LC-MS/MS analysis; assay type: ADME, organism-based; settings: in vivo; outline: as §4
[33] = MRT in Sprague-Dawley rat at 20 mg/kg, po after 0.25 to 24 hrs by LC-MS/MS analysis; assay type: ADME, organism-based; settings: in vivo; outline: as §4
[34] = Tmax in Sprague-Dawley rat at 20 mg/kg, po after 0.25 to 24 hrs by LC-MS/MS analysis; assay type: ADME, organism-based; settings: in vivo; outline: as §4
[35] = Cmax in Sprague-Dawley rat at 20 mg/kg, po after 0.25 to 24 hrs by LC-MS/MS analysis; assay type: ADME, organism-based; set-up: dose 20 mg/kg, route oral; settings: in vivo; outline: as §4
Cytochrome P450 3A4 [36] = biological target: T1, Cytochrome P450 3A4 (Homo sapiens, UniProt P08684); assay: Inhibition of CYP3A4 in human liver microsomes assessed as reduction in metabolite formation using midazolam as substrate incubated for 10 mins in presence of NADPH by HPLC based mass spectrometric method; assay type: ADME
T1 sequence (P08684 whole entry): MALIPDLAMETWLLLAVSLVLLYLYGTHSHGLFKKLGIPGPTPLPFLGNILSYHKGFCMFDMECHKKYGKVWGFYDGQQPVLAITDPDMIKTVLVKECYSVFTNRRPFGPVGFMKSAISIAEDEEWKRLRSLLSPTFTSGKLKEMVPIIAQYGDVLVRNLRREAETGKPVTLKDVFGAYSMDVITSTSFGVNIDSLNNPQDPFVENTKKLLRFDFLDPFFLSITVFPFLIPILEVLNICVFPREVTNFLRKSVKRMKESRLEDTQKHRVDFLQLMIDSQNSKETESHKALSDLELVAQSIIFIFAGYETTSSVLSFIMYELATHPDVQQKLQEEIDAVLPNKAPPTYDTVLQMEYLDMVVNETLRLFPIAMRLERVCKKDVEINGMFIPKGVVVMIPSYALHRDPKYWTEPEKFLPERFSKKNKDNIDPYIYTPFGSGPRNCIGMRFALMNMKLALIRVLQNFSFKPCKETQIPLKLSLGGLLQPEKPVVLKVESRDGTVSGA
Outline: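 Human liver microsome CYP3A4 with midazolam substrate in 0.1 M potassium phosphate buffer was prewarmed at 37 °C for 5 min. Compound and 25 mM NADPH solution (stock) were added, then incubated at 37 °C for 10 min. Ketoconazole served as the positive inhibitor. Metabolite was measured by UPLC–triple quadrupole MS as the metabolite/internal standard peak area ratio, and IC50 was derived by curve fitting.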

Rattus norvegicus = assay: Ratio of test compound half life to telithromycin half life in Sprague-Dawley rat at 20 mg/kg, po after 0.25 to 24 hrs by LC-MS/MS analysis; assay type: ADME, organism-based; settings: in vivo
[37] = Ratio of test compound MRT to telithromycin MRT in Sprague-Dawley rat at 20 mg/kg, po after 0.25 to 24 hrs by LC-MS/MS analysis; assay type: ADME, organism-based; settings: in vivo
Cytochrome P450 3A4 [38] = biological target: T1, Cytochrome P450 3A4; assay: Inhibition of CYP3A4 (unknown origin); assay type: ADME
Streptococcus pneumoniae [39] = assay: Selectivity ratio of MBC to MIC for erythromycin-susceptible Streptococcus pneumoniae ATCC49619; assay type: functional; outline: as §1

SMILES | MIC (Staphylococcus aureus [1]) [µg/mL] | MIC (Haemophilus influenzae [4]) [µg/mL] | MIC (Streptococcus pneumoniae [5]) [µg/mL] | MIC (Streptococcus pneumoniae [6]) [µg/mL] | MBC (Streptococcus pneumoniae [7]) [µg/mL] | Selectivity ratio (Streptococcus pneumoniae [8]) | MBC (Streptococcus pneumoniae [9]) [µg/mL] | Selectivity ratio (Streptococcus pneumoniae [10]) | MBC (Haemophilus influenzae [11]) [µg/mL] | Selectivity ratio (Haemophilus influenzae [12]) | MBC (Streptococcus pyogenes [14]) [µg/mL] | Selectivity ratio (Streptococcus pyogenes [15]) | MBC (Staphylococcus aureus [16]) [µg/mL] | Selectivity ratio (Staphylococcus aureus [17]) | MIC (Staphylococcus aureus [18]) [µg/mL] | MIC (Streptococcus pyogenes [20]) [µg/mL] | MBC (Streptococcus pyogenes [21]) [µg/mL] | Selectivity ratio (Streptococcus pyogenes [22]) | MIC (Streptococcus pyogenes [23]) [µg/mL] | MBC (Streptococcus pyogenes [24]) [µg/mL] | other results
CC[C@H]1OC(=O)[C@@](C)(F)C(=O)[C@H](C)[C@@H](O[C@@H]2O[C@H](C)C[C@H](N(C)C)[C@H]2O)[C@](C)(OC)C[C@@H](C)/C(=N\OCC#Cc2ccc3c(c2)c(=O)c(C(N)=O)cn3CC)[C@H](C)[C@H]2OC(=O)O[C@@]21C | 1 | 16 | 0.125 | 0.25 | 0.5 (≈ 0.556 µM) | 2 | > 1 | >8 | 32 (≈ 35.6 µM) | 2 | > 0.016 | >8 | 8 (≈ 8.9 µM) | 8 | 128 | 0.125 | > 1 | >8 | 0.125 | 0.5 (≈ 0.556 µM) | MIC (Streptococcus pneumoniae [2]): ≤ 0.008 µg/mL; MBC (Streptococcus pneumoniae [3]): ≤ 0.008 µg/mL; MIC (Streptococcus pyogenes [13]): ≤ 0.002 µg/mL; MBC (Staphylococcus aureus [19]): > 256 µg/mL; Selectivity ratio (Streptococcus pyogenes [25]): 4; MIC (Moraxella catarrhalis [26]): 4 µg/mL; MBC (Moraxella catarrhalis [27]): 32 µg/mL (≈ 35.6 µM); Selectivity ratio (Moraxella catarrhalis [28]): 8; AUC(0-inf) [29]: 281 ng·h/mL; AUC(0-t) [30]: 228 ng·h/mL; CL/F [31]: 1190 mL/min/kg; half-life [32]: 3.2 h; MRT [33]: 8.53 h; Tmax [34]: 7 h; Cmax [35]: 43.5 ng/mL; IC50 (Cytochrome P450 3A4 [36]): 7.32 µM; Ratio (Rattus norvegicus): 2.5 to 3.6; Ratio [37]: 2.3 to 2.6
CC[C@H]1OC(=O)[C@H](C)C(=O)[C@H](C)[C@@H](O[C@@H]2O[C@H](C)C[C@H](N(C)C)[C@H]2O)[C@](C)(OCC=Cc2cnc3ccccc3c2)C[C@@H](C)C(=O)[C@H](C)[C@H]2NC(=O)O[C@@]21C [CETHROMYCIN] | – | – | – | – | – | – | – | – | – | – | – | – | – | – | – | – | – | – | – | – | IC50 (Cytochrome P450 3A4 [38]): 2.7 µM
CC[C@H]1OC(=O)[C@H](C)C(=O)[C@H](C)[C@@H](O[C@@H]2O[C@H](C)C[C@H](N(C)C)[C@H]2O)[C@](C)(OC)C[C@@H](C)C(=O)[C@H](C)[C@H]2N(CCCCn3cnc(-c4cccnc4)c3)C(=O)O[C@]12C [TELITHROMYCIN] | 0.125 to 0.25 | 4 | 0.016 to 0.125 | 0.25 to 0.5 | 0.5 to 4 (≈ 0.616 to 4.93 µM) | 2 - 8 | 0.125 to 1 (≈ 0.154 to 1.23 µM) | >=8 | 16 (≈ 19.7 µM) | 4 | 0.016 to 0.125 (≈ 0.0197 to 0.154 µM) | >=4 - 8 | ≥ 1 | >=4 - 8 | > 256 | 0.031 | > 0.25 | >8 | 0.25 | 1 (≈ 1.23 µM) | Selectivity ratio (Streptococcus pneumoniae [39]): 1 - 4; Selectivity ratio (Streptococcus pyogenes [25]): 4; MIC (Moraxella catarrhalis [26]): 0.25 µg/mL; MBC (Moraxella catarrhalis [27]): > 2 µg/mL; Selectivity ratio (Moraxella catarrhalis [28]): >8; AUC(0-inf) [29]: 927 ng·h/mL; AUC(0-t) [30]: 897 ng·h/mL; CL/F [31]: 363 mL/min/kg; half-life [32]: 1.22 h; MRT [33]: 3.27 h; Tmax [34]: 2 h; Cmax [35]: 204 ng/mL; IC50 (Cytochrome P450 3A4 [36]): 11.8 µM
